According to article PMC7261135 (Journal of medicinal chemistry, 2020):
Where two headings read alike, the source gives them in different places.

Experiments:
[1] = in vitro plasma stability; format: in vitro ADME; settings: rat plasma (rat serum)
In short: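 Test compound incubated in rat serum, with diltiazem run alongside as assay QC control.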

[2] = solution stability at pH 5.0, 7.4, 9.4; format: physicochemical
[3] = liver microsomal stability; format: in vitro ADME, rat
mGluR4 [4] = molecular target: T1, mGluR4 (Homo sapiens, UniProt Q14833); assay: mGluR4 Gi fold shift assay; format: cell-based
T1 sequence (Q14833 33-912): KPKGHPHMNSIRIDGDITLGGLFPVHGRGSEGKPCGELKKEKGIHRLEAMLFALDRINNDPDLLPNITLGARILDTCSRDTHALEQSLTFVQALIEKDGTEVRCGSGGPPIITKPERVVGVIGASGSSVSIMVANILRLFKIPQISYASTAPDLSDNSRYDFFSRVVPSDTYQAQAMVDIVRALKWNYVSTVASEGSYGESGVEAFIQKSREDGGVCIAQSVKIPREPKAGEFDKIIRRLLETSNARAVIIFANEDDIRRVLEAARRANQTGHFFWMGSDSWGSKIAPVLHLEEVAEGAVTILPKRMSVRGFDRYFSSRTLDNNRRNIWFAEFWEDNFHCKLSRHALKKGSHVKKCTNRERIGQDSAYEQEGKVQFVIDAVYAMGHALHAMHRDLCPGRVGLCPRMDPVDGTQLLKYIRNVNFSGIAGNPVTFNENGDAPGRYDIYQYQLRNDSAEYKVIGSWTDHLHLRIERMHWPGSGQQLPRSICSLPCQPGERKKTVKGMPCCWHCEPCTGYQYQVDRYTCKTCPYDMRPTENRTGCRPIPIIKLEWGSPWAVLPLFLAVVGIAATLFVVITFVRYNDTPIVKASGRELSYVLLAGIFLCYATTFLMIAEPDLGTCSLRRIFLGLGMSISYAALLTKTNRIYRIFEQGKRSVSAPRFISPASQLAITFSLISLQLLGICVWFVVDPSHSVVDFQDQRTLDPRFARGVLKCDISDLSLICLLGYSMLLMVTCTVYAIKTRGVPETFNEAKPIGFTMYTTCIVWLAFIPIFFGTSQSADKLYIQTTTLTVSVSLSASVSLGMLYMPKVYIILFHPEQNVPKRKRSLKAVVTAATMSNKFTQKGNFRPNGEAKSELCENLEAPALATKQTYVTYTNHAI
In short: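 Split-luciferase GloSensor cAMP biosensor read-out of Gi-coupled mGluR4 signalling. L-SOP concentration-response curves were run with test compound at 3.0 μM and the leftward shift measured; efficacy given relative to glutamate maximum. Data from NIMH PDSP, averaged over at least three independent determinations run in triplicate.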

mGluR4 [5] = molecular target: T1, mGluR4; assay: competitive binding assay with [^3H]4 in mGluR4 transfected CHO cells
[6] = Log D7.4, scaled-down shake flask method using [^18F]15; format: physicochemical; settings: octanol/phosphate buffer, pH 7.4
In short: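 Radiolabelled test compound (74 kBq) was partitioned between octanol and pH 7.4 phosphate buffer, vortexed 2 min and centrifuged 2 min, and both phases were sampled. An octanol aliquot went into fresh octanol/buffer and the cycle was repeated to give six sets. Gamma counting; Log D = log(octanol counts × 10 / buffer counts).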

mGluR4 [7] = molecular target: T2, mGluR4 (Rattus norvegicus, UniProt P31423); assay: PET imaging of [^18F]15, baseline; format: in vivo, Sprague Dawley rats; settings: rats
T2 sequence (P31423 33-912): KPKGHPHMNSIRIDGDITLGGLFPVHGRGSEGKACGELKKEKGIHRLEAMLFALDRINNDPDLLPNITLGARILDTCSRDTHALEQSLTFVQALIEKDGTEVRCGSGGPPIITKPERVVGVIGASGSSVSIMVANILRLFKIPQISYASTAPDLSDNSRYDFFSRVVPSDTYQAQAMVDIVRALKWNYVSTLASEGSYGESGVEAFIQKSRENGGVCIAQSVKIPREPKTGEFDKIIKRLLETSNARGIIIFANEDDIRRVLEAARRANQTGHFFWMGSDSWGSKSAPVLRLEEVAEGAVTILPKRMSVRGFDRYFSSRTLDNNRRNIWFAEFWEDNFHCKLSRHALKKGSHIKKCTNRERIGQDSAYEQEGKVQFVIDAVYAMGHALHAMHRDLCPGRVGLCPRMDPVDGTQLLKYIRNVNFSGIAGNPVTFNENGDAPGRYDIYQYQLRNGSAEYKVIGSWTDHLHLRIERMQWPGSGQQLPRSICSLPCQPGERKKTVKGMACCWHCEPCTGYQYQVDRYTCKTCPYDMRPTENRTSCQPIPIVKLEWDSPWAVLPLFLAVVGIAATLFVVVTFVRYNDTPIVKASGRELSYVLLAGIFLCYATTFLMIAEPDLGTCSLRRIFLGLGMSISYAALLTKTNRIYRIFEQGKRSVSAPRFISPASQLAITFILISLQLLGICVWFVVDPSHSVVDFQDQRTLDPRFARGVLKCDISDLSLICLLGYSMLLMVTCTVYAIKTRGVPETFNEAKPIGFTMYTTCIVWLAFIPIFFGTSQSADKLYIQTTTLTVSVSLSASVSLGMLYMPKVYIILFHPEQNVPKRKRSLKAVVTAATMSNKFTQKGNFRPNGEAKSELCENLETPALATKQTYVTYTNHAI

[8] = ex vivo biodistribution of [^18F]15; format: in vivo; settings: male Sprague Dawley rats
mGluR4 [9] = molecular target: T2, mGluR4; assay: PET blocking studies of [^18F]15 binding; format: in vivo, Sprague Dawley rats; settings: rats
In short: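 Male Sprague Dawley rats under isoflurane/nitrous oxide (1.0–1.5% isoflurane) with a tail-vein catheter. Blocker 1, 2 or 3 mg/kg in saline with 10% DMSO, 5% Tween-20, 85% PBS, given 1 min before iv tracer (18–34 MBq). Dynamic PET 60 min, CT for attenuation correction, MLEM reconstruction. Regional time-activity curves; blocking as percent change from baseline scans.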

[10] = rat liver microsomes with NADPH

SMILES: COc1cc(NC(=O)c2ccccn2)ccc1Cl [Compound 4]
- The plasma stability: The intact ± SEM at 120 (min%) [1]: 98.2 ± 6.3%
- The solution stability: The intact ± SEM at 120 min ([2]; pH = 5.0): 92.7 ± 3.1%
- The solution stability: The intact ± SEM at 120 min ([2]; pH = 7.4): 97.3 ± 1.1%
- The solution stability: The intact ± SEM at 120 min ([2]; pH = 9.4): 89.1 ± 2.1%

SMILES: [2H]C([2H])(F)Sc1cc(NC(=O)c2ccccn2)ccc1Cl [Compound 15, N-(4-Chloro-3-((fluoromethyl-d2)thio)phenyl)picolinamide]
- microsomal CLint ([3]; rat, liver microsomes): 24.2 µL/min/mg
- The plasma stability: The intact ± SEM at 120 (min%) [1]: 84.5 ± 10.2%
- leftward shift of agonist (L-SOP) response curve (mGluR4 [4]; at 3.0 μM): 7.5 fold
- Emax at 3 µM (mGluR4 [4]; read-out: Glu Max efficacy): 98.3%
- IC50 (mGluR4 [5]): 3.5 ± 0.5 nM
- The solution stability: The intact ± SEM at 120 min ([2]; pH = 5.0): 87.1 ± 0.9%
- The solution stability: The intact ± SEM at 120 min ([2]; pH = 7.4): 88.3 ± 1.9%
- The solution stability: The intact ± SEM at 120 min ([2]; pH = 9.4): 84.3 ± 1.8%
- logD [6]: 3.82

SMILES: [2H]C([2H])([18F])Sc1cc(NC(=O)c2ccccn2)ccc1Cl [[^18F]15, [^18F]-N-(4-chloro-3-((fluoromethyl-d2)thio)phenyl)-picolinamide]
- time of highest accumulation in the thalamus (mGluR4 [7]; after administration of the ligand): about 2 min
- maximum average uptake in the thalamus (mGluR4 [7]; time interval 1–10 min after administration): 1.77±0.26 % ID/cc
- accumulation in brain ([8]; at 10 min after iv injection): 0.41±0.18 % ID/g
- accumulation in heart ([8]; at 20 min after iv injection): 0.50±0.08 % ID/g
- accumulation in liver ([8]; at 20 min after iv injection): 1.33±0.12 % ID/g
- accumulation in lungs ([8]; at 20 min after iv injection): 0.58±0.17 % ID/g
- accumulation in kidneys ([8]; at 30 min after iv injection): 0.93±0.57 % ID/g

SMILES: COc1ccc([C@@H]2Sc3ccccc3N(CCN(C)C)C(=O)[C@@H]2OC(C)=O)cc1 [Diltiazem]
- The plasma stability: The intact ± SEM at 120 (min%) [1]: 49.0 ± 10.6%
- The solution stability: The intact ± SEM at 120 min ([2]; pH = 5.0): 94.7 ± 1.4%
- The solution stability: The intact ± SEM at 120 min ([2]; pH = 7.4): 99.0 ± 5.7%
- The solution stability: The intact ± SEM at 120 min ([2]; pH = 9.4): 69.8 ± 2.6%

SMILES: CSc1cc(NC(=O)c2ccccn2)ccc1Cl [Compound 13]
- blocking of [^18F]15 binding in striatum (mGluR4 [9]; blocking agent 1 mg/kg): 18%
- blocking of [^18F]15 binding in striatum (mGluR4 [9]; blocking agent 2 mg/kg): 20%
- blocking of [^18F]15 binding in striatum (mGluR4 [9]; blocking agent 3 mg/kg): 28%
- blocking of [^18F]15 binding in the whole brain (mGluR4 [9]; blocking agent 1, 2 or 3 mg/kg, 1 min before tracer): 22–25%
- The microsome stability Clint [3, 10]: 54.8 μL/min /mg protein
- The microsome stability t1/2 [3, 10]: 25.3 min
- The plasma stability: The intact ± SEM at 120 (min%) [1]: 91.5 ± 2.5%
- IC50 (mGluR4 [5]; read-out: IC50±SE, mGluR4 transfected CHO cells, 2 nM [^3H]4, test compound 0.01 nM to 10 μM): 3.5 ± 0.7 nM
- The solution stability: The intact ± SEM at 120 min ([2]; pH = 5.0): 85.9 ± 0.8%
- The solution stability: The intact ± SEM at 120 min ([2]; pH = 7.4): 87.9 ± 3.4%
- The solution stability: The intact ± SEM at 120 min ([2]; pH = 9.4): 89.3 ± 1.3%
